Laboratory results: ChEMBL document CHEMBL1129478, “Structure-activity relationship studies of novel 4-[2-[bis(4-fluorophenyl)methoxy]ethyl]-1-(3-phenylpropyl)piperidine analogs: synthesis and biological evaluation at the dopamine and serotonin transporter sites” (J Med Chem, 1996)

Tests used:
[1] = biological target: Sodium-dependent serotonin transporter (Rattus norvegicus, UniProt P31652); experiment: Binding affinity at serotonin transporter from rat brain striatal membrane by [3H]citalopram displacement.; format: tissue-based
Sodium-dependent serotonin transporter, sequence (P31652 whole entry): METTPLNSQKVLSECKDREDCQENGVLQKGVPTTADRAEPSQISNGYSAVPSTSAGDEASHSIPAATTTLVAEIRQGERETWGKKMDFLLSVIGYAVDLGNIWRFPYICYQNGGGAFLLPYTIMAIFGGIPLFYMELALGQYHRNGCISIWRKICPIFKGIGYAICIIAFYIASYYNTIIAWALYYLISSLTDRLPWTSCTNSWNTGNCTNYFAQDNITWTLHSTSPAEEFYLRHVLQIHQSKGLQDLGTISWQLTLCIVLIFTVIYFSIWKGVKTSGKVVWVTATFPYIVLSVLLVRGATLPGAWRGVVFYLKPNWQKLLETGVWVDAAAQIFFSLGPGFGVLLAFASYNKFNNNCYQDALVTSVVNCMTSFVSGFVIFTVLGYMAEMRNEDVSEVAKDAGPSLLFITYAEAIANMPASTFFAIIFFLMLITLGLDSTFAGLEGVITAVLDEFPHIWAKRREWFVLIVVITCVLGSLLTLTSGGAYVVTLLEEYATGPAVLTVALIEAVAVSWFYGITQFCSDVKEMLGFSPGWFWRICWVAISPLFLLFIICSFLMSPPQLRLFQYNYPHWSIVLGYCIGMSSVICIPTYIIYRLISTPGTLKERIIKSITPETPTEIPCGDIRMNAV
In short: (§1)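 Rat striatal P2 membranes: tissue homogenised in 0.32 M sucrose, pellet polytronned in ice-cold 35 mM sodium phosphate, pH 7.4. Incubation 2 h on ice, final sodium phosphate 30 mM, final DMSO 0.5%. Five inhibitor concentrations set after range-finding. Mean ± SEM of 3–5 (DAT, [3H]CFT) or 2–3 (SERT, [3H]citalopram) independent experiments, each in triplicate.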

[2] = biological target: Monoamine transporters; serotonin & dopamine (Rattus norvegicus) (UniProt P31652+P23977); experiment: Selectivity for serotonin and dopamine transporters; format: protein assay
Monoamine transporters; serotonin & dopamine (Rattus norvegicus), sequence (P23977 whole entry, looked up): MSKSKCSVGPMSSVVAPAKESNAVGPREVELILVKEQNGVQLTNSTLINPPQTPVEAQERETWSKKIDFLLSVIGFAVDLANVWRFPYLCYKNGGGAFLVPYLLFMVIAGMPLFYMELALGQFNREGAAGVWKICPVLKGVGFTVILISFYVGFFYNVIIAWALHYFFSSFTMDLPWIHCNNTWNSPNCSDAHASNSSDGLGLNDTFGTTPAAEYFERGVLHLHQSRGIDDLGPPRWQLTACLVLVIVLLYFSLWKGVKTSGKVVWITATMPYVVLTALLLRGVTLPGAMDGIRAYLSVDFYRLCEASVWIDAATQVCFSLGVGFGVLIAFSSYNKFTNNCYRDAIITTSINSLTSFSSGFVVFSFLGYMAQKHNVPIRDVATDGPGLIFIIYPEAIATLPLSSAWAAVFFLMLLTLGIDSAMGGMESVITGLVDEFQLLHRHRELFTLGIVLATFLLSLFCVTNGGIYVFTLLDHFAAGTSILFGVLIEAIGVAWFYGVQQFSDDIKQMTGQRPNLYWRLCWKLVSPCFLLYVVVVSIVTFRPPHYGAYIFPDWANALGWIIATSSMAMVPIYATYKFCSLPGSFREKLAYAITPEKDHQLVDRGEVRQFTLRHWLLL
Monoamine transporters; serotonin & dopamine (Rattus norvegicus), sequence (P31652 whole entry, looked up): as the sequence (P31652 whole entry) above

[3] = biological target: Sodium-dependent dopamine transporter (Rattus norvegicus, UniProt P23977); experiment: Binding affinity at dopamine transporter from rat striatal membrane tissue by [3H]CFT displacement.; format: tissue-based, Striatum; in short: as §1
Sodium-dependent dopamine transporter, sequence (P23977 whole entry): as the sequence (P23977 whole entry, looked up) above

| SMILES | IC50 [1] | Selectivity [2] | IC50 [3] |
| --- | --- | --- | --- |
| COc1ccc(C(OCCC2CCN(CCCc3ccccc3)CC2)c2ccc(OC)cc2)cc1 | 340 nM | 1.3 | 255 nM |
| c1ccc(CCN2CCC(COC(c3ccccc3)c3ccccc3)CC2)cc1 | 456 nM | 4.2 | 108 nM |
| c1ccc(CN2CCC(CCOC(c3ccccc3)c3ccccc3)CC2)cc1 | 743 nM | 49 | 15.2 nM |
| Brc1ccc(C(OCCC2CCN(CCCc3ccccc3)CC2)c2ccc(Br)cc2)cc1 | 835 nM | 5.2 | 159 nM |
| c1ccc(CCN2CCC(CCOC(c3ccccc3)c3ccccc3)CC2)cc1 | 102 nM |  |  |
| Brc1ccc(C(OCCC2CCN(CCc3ccccc3)CC2)c2ccc(Br)cc2)cc1 | 638 nM | 1.6 | 382 nM |
| Fc1ccc(C(OCC2CCN(CCCc3ccccc3)CC2)c2ccc(F)cc2)cc1 | 112 nM | 8.6 | 13 nM |
| Cc1ccc(C(OCCC2CCN(CCc3ccccc3)CC2)c2ccc(C)cc2)cc1 | 888 nM | 2.8 | 311 nM |
| Clc1ccc(C(OCCC2CCN(CCCc3ccccc3)CC2)c2ccc(Cl)cc2)cc1 | 224 nM | 3.5 | 65 nM |
| Fc1ccc(C(OCCC2CCN(CCCc3ccccc3)CC2)c2ccc(F)cc2)cc1 | 55 nM | 3.3 | 16.7 nM |
| Fc1ccc(C(OCCC2CCN(CCc3ccccc3)CC2)c2ccc(F)cc2)cc1 | 31.9 nM |  |  |
| c1ccc(CCCN2CCC(COC(c3ccccc3)c3ccccc3)CC2)cc1 | 58 nM | 4 | 14.5 nM |
| c1ccc(CCCN2CCC(CCOC(c3ccccc3)c3ccccc3)CC2)cc1 | 232 nM | 20 | 12 nM |
| Fc1ccc(C(OCC2CCN(CCc3ccccc3)CC2)c2ccc(F)cc2)cc1 | 237 nM | 17.5 | 13.5 nM |
| c1ccc(CN2CCC(COC(c3ccccc3)c3ccccc3)CC2)cc1 | 544 nM | 0.7 | 702 nM |
| Fc1ccc(C(OCC2CCN(Cc3ccccc3)CC2)c2ccc(F)cc2)cc1 | 761 nM | 6 | 126 nM |
| Fc1ccc(C(OCCC2CCN(Cc3ccccc3)CC2)c2ccc(F)cc2)cc1 | 198 nM | 20 | 9.7 nM |
| Clc1ccc(C(OCCC2CCN(CCc3ccccc3)CC2)c2ccc(Cl)cc2)cc1 | 414 nM | 3.6 | 115 nM |
